For data set [1], the system named is Rattus norvegicus. In words: Tmax in Wistar rat assessed as ketorolac release at 0.163 mg/kg, po. The format is ADME, organism-based. On the set-up: dose 0.163 mg/kg, route oral. The note with it: in vivo. An outline of the steps: (§1)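 Male Wistar rats (200 ± 20 g), single oral dose; killed by decapitation at […], at least three rats per time point, each measured in triplicate. Plasma deproteinized with acetonitrile, centrifuged, organic phase analyzed by C18 HPLC at 313 nm with tolmetine internal standard. Calibration 0.1-100 µg/mL in drug-free matrix. Parameters taken from semilog concentration-time plots.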

Data set [2] deals with Mus musculus. The experiment in a line: Analgesic activity against acetic acid-induced writhing in Swiss mouse at 0.163 mg/kg, po administered 1 hr before acetic acid challenge measured after 5 mins for 20 mins. The format is functional, organism-based. Further details: dose 0.163 mg/kg. The method, boiled down: (§2)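 Male Swiss mice (20-25 g), fasted overnight, water allowed, six per group. Oral dosing with CMC vehicle given 1 h before ip 0.6% acetic acid or ip magnesium sulfate 120 mg/kg. Abdominal constriction, trunk turning and hind-leg extension counted: for acetic acid over 20 min starting 5 min post-injection, for MgSO4 over 5 min. Mean ± SEM.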
Background: Writhing tests count abdominal constrictions after an irritant is injected.

The test system of data set [3] is Rattus norvegicus. In words: AUMC (0 to 6 hrs) in Wistar rat assessed as ketorolac release at 0.163 mg/kg, po. The note with it: in vivo. Further details: dose 0.163 mg/kg, route oral. In kind it is ADME, organism-based. The method, boiled down: as §1
A short description of data set [4]: Chemical stability assessed as hydrolysis half life in 0.1N HCl at pH 1. The format is physicochemical. An outline of the steps:
(§3)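 Solutions of 100 µg/mL (ketorolac tris salt at 90.5 µg/mL) held at 37 °C for 24 h in 0.1 N HCl (pH 1), phosphate buffer pH 7.4 or 8.0, or plasma. Samples taken hourly; plasma samples extracted with acetonitrile (1:2) and centrifuged. Remaining ester measured by HPLC diode array at 313 nm. Pseudo-first-order t1/2 from log plots over time; mean ± SEM.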

Data set [5] has as its system Mus musculus. In words: Analgesic activity against acetic acid-induced writhing in po dosed Swiss mouse administered 1 hr before acetic acid challenge measured after 5 mins for 20 mins. The format is functional, organism-based. The method, boiled down:
as §2

The test system of data set [6] is Mus musculus. In words: Analgesic activity against magnesium sulfate-induced writhing in po dosed Swiss mouse administered 1 hr before magnesium sulfate challenge measured for 5 mins. The format is functional, organism-based. An outline of the steps:
as §2

For data set [7], the system named is Rattus norvegicus. The experiment in a line: Systemic clearance in Wistar rat assessed as ketorolac release at 0.163 mg/kg, po. The note with it: in vivo. Further details: dose 0.163 mg/kg, route oral. In kind it is ADME, organism-based. An outline of the steps: as §1
Data set [8] has as its system Rattus norvegicus. The experiment in a line: Mean residence time in Wistar rat assessed as time required for 63.2% of administered dose to be eliminated as ketorolac at 0.163 mg/kg, po. Further details: dose 0.163 mg/kg, route oral. As to conditions: in vivo. In kind it is ADME, organism-based. The method, boiled down: as §1
In data set [9] the test system is Rattus norvegicus. The experiment in a line: Elimination half life in Wistar rat assessed as ketorolac release at 0.163 mg/kg, po. As to conditions: in vivo. On the set-up: dose 0.163 mg/kg, route oral. The format is ADME, organism-based. An outline of the steps:
as §1

Data set [10] relates to Rattus norvegicus. The experiment in a line: Half life in Wistar rat assessed as ketorolac release at 0.163 mg/kg, po. The note with it: in vivo. On the set-up: dose 0.163 mg/kg, route oral. In kind it is ADME, organism-based. An outline of the steps: as §1
Data set [11] has as its system Rattus norvegicus. The experiment in a line: Cmax in Wistar rat assessed as ketorolac release at 0.163 mg/kg, po. In kind it is ADME, organism-based. On the set-up: dose 0.163 mg/kg, route oral. As to conditions: in vivo. An outline of the steps:
as §1

A short description of data set [12]: Chemical stability assessed as hydrolysis half life in phosphate buffer at pH 8.0. In kind it is physicochemical. The method, boiled down:
as §3

Data set [13] can be described thus: Stability in rat plasma assessed as half life. In kind it is ADME, cell-free. The method, boiled down: as §3
Data set [14] can be described thus: Chemical stability assessed as hydrolysis half life in phosphate buffer at pH 7.4. The format is physicochemical. The method, boiled down: as §3
Data set [15] deals with Mus musculus. The experiment in a line: Gastrointestinal toxicity in fasted Swiss mouse assessed ulcer index at 0.163 mg/kg, po after 4 hrs. The format is organism-based. Further details: dose 0.163 mg/kg, route oral. The note with it: in vivo. An outline of the steps:
(§4)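 Male Swiss mice, fasted 16-18 h, n = 6 per group, dosed orally (vehicle 0.5% CMC). Killed 4 h later; stomach opened along greater curvature, rinsed with saline and examined under magnifier. Scoring: irritation 1, lesions 1-3 mm 5, lesions >3 mm 10. Gastric lesion score and ulcer number given as mean ± SEM.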

Data set [16] relates to Rattus norvegicus. In words: AUC (0 to 6 hrs) in Wistar rat assessed as ketorolac release at 0.163 mg/kg, po. The format is ADME, organism-based, Plasma. On the set-up: time < 6 hr, dose 0.163 mg/kg, route oral. The note with it: in vivo. An outline of the steps: as §1
The test system of data set [17] is Mus musculus. The experiment in a line: Gastrointestinal toxicity in fasted Swiss mouse assessed ulcer index at 0.1 mg/kg, po after 4 hrs. In kind it is organism-based. Further details: dose 0.1 mg/kg, route oral. As to conditions: in vivo. The method, boiled down:
as §4

In data set [18] the test system is Mus musculus. In words: Antiinflammatory activity in Swiss mouse assessed as reduction in carrageenan-induced hind paw edema at 10 mg/kg, po administered 1 hr before carrageenan challenge measured after 48 hrs. The format is functional, organism-based. On the set-up: dose 10 mg/kg. An outline of the steps:
(§5)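 Male Swiss mice, six per group, dosed orally (CMC vehicle) 1 h before subplantar injection of 50 µL of 1% λ-carrageenan in saline into the right hind paw. Paw volume read by plethysmometer at intervals up to 96 h. Edema taken as volume minus basal volume measured just before injection. Mean ± SEM.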
Background: The carrageenan paw model is a standard test of acute inflammation.

A short description of data set [19]: Cmax in Wistar rat at 0.1 mg/kg, po. The format is ADME, organism-based. Further details: dose 0.1 mg/kg, route oral. The note with it: in vivo. An outline of the steps: as §1
The nature of data set [20]: Half life in Wistar rat at 0.1 mg/kg, po. The note with it: in vivo. On the set-up: dose 0.1 mg/kg, route oral. In kind it is ADME, organism-based. The method, boiled down:
as §1

Data set [21] in a line: Systemic clearance in Wistar rat at 0.1 mg/kg, po. The format is ADME, organism-based. On the set-up: dose 0.1 mg/kg, route oral. The note with it: in vivo. An outline of the steps:
as §1

Data set [22] is described as follows: Elimination half life in Wistar rat at 0.1 mg/kg, po. In kind it is ADME, organism-based. On the set-up: dose 0.1 mg/kg, route oral. As to conditions: in vivo, read-out: beta t1/2 (converted). The method, boiled down: as §1
Data set [23] has as its system Mus musculus. In words: Antiinflammatory activity in Swiss mouse assessed as reduction in carrageenan-induced hind paw edema at 0.1 mg/kg, po administered 1 hr before carrageenan challenge. In kind it is functional, organism-based. Further details: dose 0.1 mg/kg. The method, boiled down: as §5
Data set [24] can be described thus: AUC (0 to 6 hrs) in Wistar rat at 0.1 mg/kg, po. In kind it is ADME, organism-based. On the set-up: time < 6 hr, dose 0.1 mg/kg, route oral. As to conditions: plasma. The method, boiled down:
as §1

Data set [25] is described as follows: Mean residence time in Wistar rat assessed as time required for 63.2% of administered dose to be eliminated at 0.1 mg/kg, po. The format is ADME, organism-based. Further details: dose 0.1 mg/kg, route oral. The note with it: in vivo. The method, boiled down: as §1
A short description of data set [26]: Tmax in Wistar rat at 0.1 mg/kg, po. In kind it is ADME, organism-based. On the set-up: dose 0.1 mg/kg, route oral. As to conditions: in vivo. The method, boiled down:
as §1

For data set [27], the system named is Rattus norvegicus. The experiment in a line: AUMC (0 to 6 hrs) in Wistar rat at 0.1 mg/kg, po. In kind it is ADME, organism-based. Further details: dose 0.1 mg/kg, route oral. The note with it: in vivo. An outline of the steps: as §1

SMILES strings stand for the structures. Active and inactive are the calls of the source. No cut-off for these calls is given here. Some results are limits rather than exact numbers.

Consider `O=C(c1ccccc1)c1ccc2n1CC[C@@H]2C(=O)OC[C@H]1OC(O)[C@H](O)[C@@H](O)[C@H]1O` (stereo partly drawn), for which the time to peak (Tmax) (usually the time at which the peak concentration occurs) in the data set with Rattus norvegicus [1] turned out to be 1 h. Also, the outcome in the data set with Mus musculus [2] was Active. Besides, the AUMC in the data set with Rattus norvegicus [3] is 5600 ng·h/mL. Further, the half-life was 2.1 h in data set [4], greater than 4 h in data set [12], 1.5 h in data set [13] and greater than 4 h in data set [14]. For the same compound, the Activity entry in the data set with Mus musculus [5] and in the data set with Mus musculus [6] was “Dose-dependent effect” each time. Also, the CL with Rattus norvegicus [7] worked out at 80.36 mL/h. For the same compound, the MRT – broadly, the average time that molecules of a dose stay in the body – in the data set with Rattus norvegicus [8] is 4.5 h. Besides, the “beta t1/2” value in the data set with Rattus norvegicus [9] amounted to 2.4 h. Also, the t1/2 in the data set on Rattus norvegicus [10] was found to be 5.23 h. Further, the peak concentration (Cmax) (commonly the highest concentration seen after dosing) in the data set on Rattus norvegicus [11] worked out at 240 ng/mL. This compound registered a UI with Mus musculus [15] of 1. Moreover, the AUC (commonly the area under the concentration-time curve, a measure of exposure) in the data set on Rattus norvegicus [16] came out at 935 ng·h/mL.

Regarding `O=C(c1ccccc1)c1ccc2n1CCC2C(=O)O` (stereo not drawn) [KETOROLAC], the half-life in data set [4] was greater than 4 h; in data set [20] it was 1.65 h; in data set [22], 1.99 h; in data set [12] it was greater than 4 h; in [13], greater than 4 h; in data set [14], greater than 4 h. For the same compound, the UI with Mus musculus [17] is recorded as 10. Also, in the data set on Mus musculus [18], the result was Active. For the same compound, the Activity result with Mus musculus [5] and with Mus musculus [6] was “Dose-dependent effect” each time. Further, in data set [19], the highest concentration (Cmax) was found to be 400 ng/mL. The CL/F (in general, the apparent clearance, not corrected for the fraction that reaches the circulation) in [21] was 1.57 mL/min. The outcome in the data set on Mus musculus [23] was inactive. Also, in [24], the AUC(0-t) (as a rule, exposure summed from dosing to a finite time, without extrapolation to infinity) at 6 h came to 855 ng·h/mL. Moreover, the MRT in data set [25] was determined as 3.1 h. The time to peak (Tmax) in [26] is 1 h. Further, in the data set on Rattus norvegicus [27], the AUMC amounted to 3300 ng·h/mL.
